Reference: ChEMBL document CHEMBL4765447, “Design, synthesis and biological evaluation of diamino substituted cyclobut-3-ene-1,2-dione derivatives for the treatment of drug-resistant tuberculosis” (Eur J Med Chem, 2020)
Converted amounts (≈) assume the structure as drawn.

Legend:
[1] = tested on: Mycobacterium tuberculosis; test: Inhibition of ATP synthase in bedaquiline-resistant Mycobacterium tuberculosis assessed as reduction in bacterial growth incubated for 7 days by microplate alamar blue assay; details: time 7.0 day
Procedure, shortened: (§1)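 Microplate alamar blue assay. Strains grown to late log phase in 7H9 broth with 0.2% glycerol, 0.05% Tween 80 and 10% ADC, then washed, filtered (8 µm) and frozen. Twofold compound dilutions with 2×10^5 CFU per well at 37 °C. On day 7, Tween 80 and alamar blue added; after 16–24 h, fluorescence read at 530/590 nm. MIC is the lowest concentration giving ≥90% fluorescence reduction versus bacterium-only controls.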

[2] = Ratio of MIC for inhibition of ATP synthase in bedaquiline-resistant Mycobacterium tuberculosis to MIC for inhibition of ATP synthase in Mycobacterium tuberculosis H37Rv
Procedure, shortened: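 Ratio of alamar-blue MIC against the bedaquiline-resistant strain to MIC against H37Rv, both measured in the 7-day microplate alamar blue assay.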

[3] = tested on: Mycobacterium tuberculosis; test: Inhibition of ATP synthase in multi-drug resistant Mycobacterium tuberculosis clinical isolate 13946 assessed as reduction in bacterial growth incubated for 7 days by microplate alamar blue assay; details: time 7.0 day; procedure, shortened: as §1
[4] = tested on: Mycobacterium tuberculosis; test: Inhibition of ATP synthase in multi-drug resistant Mycobacterium tuberculosis clinical isolate 14862 assessed as reduction in bacterial growth incubated for 7 days by microplate alamar blue assay; details: time 7.0 day; procedure, shortened: as §1

Compound `COc1nc2ccc(Br)cc2cc1[C@@H](c1ccccc1)[C@@](O)(CCN(C)C)c1cccc2ccccc12` has an MIC=>90 [1] of 2.23 µg/mL (≈ 4.02 µM) and a Ratio [2] of 62.

For `O=c1c(NCc2ccccn2)c(-c2ccc(N3CCOCC3)cc2)c1=O`, the MIC=>90 [3] was 0.107 µg/mL (≈ 0.306 µM), the MIC=>90 [4] was 0.114 µg/mL (≈ 0.326 µM) and the MIC=>90 [1] was 3.02 µg/mL (≈ 8.63 µM). For the same compound, the Ratio [2] was 14.9.

Compound `O=C1CCCc2cc(Nc3c(NCc4ccccn4)c(=O)c3=O)ccc21` has an MIC=>90 [3] of 0.488 µg/mL (≈ 1.4 µM) and an MIC=>90 [4] of 0.895 µg/mL (≈ 2.58 µM).

For `CO[C@H]1/C=C/O[C@@]2(C)Oc3c(C)c(O)c4c(O)c(c(/C=N/N5CCN(C)CC5)c(O)c4c3C2=O)NC(=O)/C(C)=C\C=C\[C@H](C)[C@H](O)[C@@H](C)[C@@H](O)[C@@H](C)[C@H](OC(C)=O)[C@@H]1C`, the MIC=>90 [3] was > 10 µg/mL and the MIC=>90 [4] was 9.32 µg/mL (≈ 11.3 µM).

For `NNC(=O)c1ccncc1`, the MIC=>90 [3] was 2.26 µg/mL (≈ 16.5 µM), the MIC=>90 [4] was > 10 µg/mL and the MIC=>90 [1] was 0.052 µg/mL (≈ 0.379 µM).

`O=c1c(NCc2ccccn2)c(Nc2ccc3c(c2)CCC3)c1=O` gave an MIC=>90 [3] of 0.903 µg/mL (≈ 2.83 µM) and an MIC=>90 [4] of 0.94 µg/mL (≈ 2.94 µM).

Compound `Cc1cc(Nc2c(NCc3ccccn3)c(=O)c2=O)ccc1N1CCSCC1` has an MIC=>90 [3] of 0.257 µg/mL (≈ 0.651 µM), an MIC=>90 [4] of 0.207 µg/mL (≈ 0.525 µM) and an MIC=>90 [1] of 4.85 µg/mL (≈ 12.3 µM). It also gave a Ratio [2] of 5.7.

For `O=c1c(NCc2ccccn2)c(Nc2ccc3c(c2)OCO3)c1=O`, the MIC=>90 [3] was 0.47 µg/mL (≈ 1.45 µM), the MIC=>90 [4] was 0.499 µg/mL (≈ 1.54 µM) and the MIC=>90 [1] was 3.76 µg/mL (≈ 11.6 µM). It also gave a Ratio [2] of 7.5.

In the case of `O=c1c(NCc2ccccn2)c(Nc2ccc3scnc3c2)c1=O`, the MIC=>90 [3] is reported as 3.53 µg/mL (≈ 10.5 µM) and the MIC=>90 [4] is reported as 3.37 µg/mL (≈ 10 µM).
